Experiment [1] deals with Escherichia coli. The experiment in a line: Repression of atoC transcription in Escherichia coli K-12 BW25113 at 1 mM by beta-galactosidase reporter assay. The format is functional, organism-based. In short, it runs like this: (§1)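 BW25113 carrying pCPG6 (atoC-lacZ) grown at 37 °C with vigorous shaking in supplemented M9 minimal medium with ampicillin 100 µg/mL. Overnight cultures were diluted 1:15 into medium containing compound at 1 mM, or at 0, 0.25, 0.5, 1.0, 2.5 and 5 mM. Cells were grown to OD600 0.4–0.7, then harvested, washed twice in M9, and assayed for β-galactosidase. The pMLB1034 vector strain served as negative control. Two independent experiments, two clones each.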

Experiment [2] in a line: Induction of purified His6-tagged cytosolic AtoS autophosphorylation preincubated at 1 mM for 15 mins before […] addition after 30 mins by autoradiography. In short, it runs like this:
(§2)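 Purified His6-tagged cytoAtoS (7 µM) was preincubated 15 min at room temperature with compound at 1 mM final in 50 mM Tris-HCl pH 7.6, 10 mM MgCl2, 100 mM KCl, 1 mM DTT, 10 mM NaF. Reactions were stopped with SDS loading buffer, resolved on 12% SDS–PAGE and autoradiographed.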

For experiment [3], the system named is Escherichia coli. The experiment in a line: Induction of atoDAEB transcription in Escherichia coli K-12 BW25113 at 1 mM by beta-galactosidase reporter assay. The class given is functional, organism-based. In short, it runs like this:
(§3)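 BW25113 carrying pCPG5 (atoA-lacZ, atoDAEB promoter) grown at 37 °C in supplemented M9 minimal medium with 1 mM compound. Overnight cultures were diluted 1:15 and grown to OD600 0.4–0.7. Cells were washed twice in M9, then β-galactosidase activity was read. Plasmid pMLB1034 served as negative control.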
Background: In a reporter assay the amount or activity of a reporter protein is the signal.

Experiment [4] can be described thus: Induction of purified His6-tagged cytosolic AtoS kinase activity preincubated at 1 mM for 15 mins before […] addition after 30 mins by autoradiography. In a few lines:
as §2

Experiment [5] concerns Escherichia coli. The experiment can be described thus: Effect on HSP60 protein level in Escherichia coli K-12 BW25113 harboring plasmid containing atoC-lacZ at 0.25 to 5 mM by Western blot method. The class given is functional, organism-based.
In experiment [6] the test system is Escherichia coli. The experiment can be described thus: Reduction in AtoC protein level in Escherichia coli K-12 BW25113 harboring pUC-Az plasmid at 5 mM by immunoblot method. In general terms: In western blotting, separated proteins are transferred to a membrane and probed.
Experiment [7] has as its system Escherichia coli. The experiment in a line: Reduction in AtoS protein level in Escherichia coli K-12 BW25113 at 1 to 5 mM by immunoblot method. The class given is functional, organism-based. In short, it runs like this: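 BW25113/pUC-Az grown in supplemented M9 with various compound concentrations. Half of each dose was added at OD600 0.2 and half at 0.4, and growth continued to OD600 0.9. Total extracts (15 µL) were run on 10% SDS–PAGE and immunostained with anti-AtoC (1:500) or anti-AtoS (1:1000). BW28878 was the negative control.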

Experiment [8] deals with Nucleic Acid. The experiment can be described thus: Activation of atoDAEB promoter activity in Escherichia coli K-12 BW25113 harboring plasmid containing atoA-lacz at 0.1 to 2.5 mM by beta-galactosidase reporter assay in presence of 2.5 mM acetoacetate. The format is nucleic-acid assay. In a few lines: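 BW25113/pCPG5 (atoA-lacZ) grown in modified M9 mineral medium with no acetoacetate or with 2.5 or 10 mM acetoacetate. Compound was added at 0.1, 0.5, 1.0 or 2.5 mM after 1:15 dilution of overnight cultures. Cells were grown to OD600 0.4–0.7, washed twice in M9 and assayed for β-galactosidase.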

The test system of experiment [9] is Nucleic Acid. The experiment can be described thus: Activation of atoDAEB promoter activity in Escherichia coli K-12 BW25113 harboring plasmid containing atoA-lacz by beta-galactosidase reporter assay in presence of 2.5 mM acetoacetate.
Experiment [10] concerns Escherichia coli. The experiment in a line: Increase in DnaK protein level in Escherichia coli K-12 BW25113 by Western blot method. The class given is functional, organism-based.
For experiment [11], the system named is Escherichia coli. The experiment can be described thus: Increase in AtoC protein level in Escherichia coli K-12 BW25113 grown to OD600 0.5 to 0.6 at 1 to 2.5 mM by immunoblot method. The class given is functional, organism-based. In a few lines:
(§4)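 BW25113 carrying pUC-Az (atoS, atoC) grown in supplemented M9 with compound at 1.0 or 2.5 mM, added at the start of growth. Cultures were harvested at OD600 0.5–0.6. Whole-cell extracts in SDS loading buffer (15 µL) were boiled and run on SDS–PAGE, then immunoblotted with affinity-purified rabbit polyclonal anti-AtoC or anti-AtoS. BW28878, lacking AtoS/AtoC, was the negative control.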

Experiment [12] concerns Escherichia coli. The experiment in a line: Repression of atoDAEB transcription in Escherichia coli K-12 BW25113 at 1 mM by beta-galactosidase reporter assay. The format is functional, organism-based. In short, it runs like this:
as §3

Experiment [13] deals with Escherichia coli. The experiment in a line: Induction of atoC transcription in Escherichia coli K-12 BW25113 at 1 mM by beta-galactosidase reporter assay. The format is functional, organism-based. In a few lines: as §1
The nature of experiment [14]: Stimulation of recombinant purified His6-tagged cytosolic AtoS oligomers assessed as reduction in dimeric form at 1 mM using glutaraldehyde by SDS-PAGE analysis. In a few lines: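 It was then cross-linked 30 min at 25 °C with 0.1% glutaraldehyde. The reaction was stopped with 2× SDS loading buffer and boiling, run on 8.5% SDS–PAGE and immunoblotted with anti-His (1:500).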

The subject of experiment [15] is Escherichia coli. The experiment can be described thus: Effect on AtoS protein level in Escherichia coli K-12 BW25113 grown to OD600 0.5 to 0.6 at 1 mM by immunoblot method. The format is functional, organism-based. In short, it runs like this:
as §4

For experiment [16], the system named is Nucleic Acid. The experiment can be described thus: Activation of atoC promoter in Escherichia coli K-12 BW25113 by beta-galactosidase reporter assay. The format is nucleic-acid assay. In short, it runs like this: as §1
For experiment [17], the system named is Nucleic Acid. The experiment can be described thus: Effect on atoDAEB promoter activity in Escherichia coli K-12 BW25113 at 1 to 2.5 mM by beta-galactosidase reporter assay. The class given is nucleic-acid assay. In a few lines: (§5)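 BW25113 carrying pCPG4 (atoS-lacZ) or pCPG5 (atoA-lacZ), in supplemented M9 at 37 °C. Overnight cultures were diluted 1:15 into medium with compound at 1.0 or 2.5 mM and grown to OD600 0.4–0.7. Cells were harvested, washed twice in M9 and assayed for β-galactosidase. The pMLB1034 strain served as negative control.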

The test system of experiment [18] is Escherichia coli. The experiment can be described thus: Reduction in AtoS protein level in Escherichia coli K-12 BW25113 grown to OD600 0.5 to 0.6 at 2.5 mM by immunoblot method. The class given is functional, organism-based. In a few lines:
as §4

Experiment [19] concerns Nucleic Acid. The experiment can be described thus: Effect on atoS promoter activity in Escherichia coli K-12 BW25113 at 1 to 2.5 mM by beta-galactosidase reporter assay. The class given is nucleic-acid assay. In a few lines:
as §5

Experiment [20] concerns Escherichia coli. The experiment can be described thus: Induction of atoC transcription in Escherichia coli K-12 BW25113 by beta-galactosidase reporter assay. The format is functional, organism-based. In short, it runs like this:
as §1

SMILES strings stand for the structures. The source made the active and inactive calls. The rule behind the calls is not given here.

As to `COc1ccc(C2COc3c(C)c(C)cc(C)c3N2)cc1` (stereo unspecified), the outcome in [1] and in [3] was Active. Besides, the result in experiment [2] was inactive.

Regarding `Cc1cc(C)c2c(c1C)OCCN2`, the outcome in experiment [4], in experiment [6], in [7], in [8], in [9] and in experiment [2] was Active. In addition, the outcome in experiment [11], in experiment [12], in experiment [13], in [14] and in experiment [18] was Active. Also, the result in experiment [5], in experiment [15], in experiment [17] and in experiment [19] was inactive. The Activity result in [10], in experiment [16] and in experiment [20] was “Dose-dependent effect” throughout.

For the molecule `Cc1c(C)c2c(c(C)c1Br)NCCO2`, the outcome in [2], in [13] and in experiment [3] was inactive. Besides, the result in experiment [12] was Active.

Regarding `Cc1c(C)c2c(c(C)c1Cl)NCCO2`, the outcome in [1] and in experiment [12] was Active. Also, in experiment [2], the outcome was inactive.

As to `COc1ccc(C2CNc3c(C)cc(C)c(C)c3O2)cc1` (stereo unspecified), in [2], the result was inactive. Also, the result in [13] and in [3] was Active.

For `Cc1c(C)c2c(c(C)c1Cl)NCC(c1ccccc1)O2` (stereo unspecified), the outcome in [2] was inactive. For the same molecule, the result in experiment [13] and in experiment [3] was Active.

Consider `COc1ccc(-c2c(C)c(C)c3c(c2C)NCCO3)cc1`, for which the outcome in experiment [13] was Active. In [3], the outcome was inactive.

The values above are taken from ChEMBL document CHEMBL2176998, “Regulation of the Escherichia coli AtoSC two component system by synthetic biologically active 5;7;8-trimethyl-1;4-benzoxazine analogues” (Bioorg Med Chem, 2011).
